Experimental findings from PubChem BioAssay are described below.

Active and inactive are the calls of the source.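 How the source made its calls, unless noted: active means inhibition of the reporter signal at or above 50%; inactive means inhibition below 50%.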

Experiment [1] can be described thus: inhibitors of TNFa-induced NFkB p65 translocation, primary screen, imaging, HUVEC, MLSMR starter and 10KST1 sets (AID 438;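 active means inhibition above 20% together with a positive visual image hit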;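 further: compound added about 3h40 before a 20 min TNFalpha stimulation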;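 on inhibition: signal is the nuclear over cytoplasmic p65 intensity ratio per well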). The following applies: HUVEC TNFa-induced p65 nuclear translocation; cell count: measured here: nuclei count (cytotoxicity indicator), at 2.08 µM; inhibition: at 2 µM, stronger effect = higher value, 0% TNFa-plus-vehicle, 100% no-TNFa wells.
Experiment [2] can be described thus: reduction of polyQ htt aggregates in cells – imaging, exon1htt(103Q)mCFP cells, high-content imaging, primary screen (AID 483;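 active means visual image review flags a hit and inhibition of aggregation exceeds 20%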;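 further: compound exposure lasted 3 days before fixation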;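 on nuclei count: percent of the per-plate median nuclei count of sample wells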). The conditions noted are these: exon1htt(103Q)mCFP cell line, aggregate imaging, at 2 µM; inhibition of aggregation: stronger effect = higher value; nuclei count: measured here: cell count, toxicity.
Experiment [3] is described as follows: endothelial E-selectin expression blockers – imaging, HUVEC, immunofluorescence, MLSMR starter and 10KST1 sets, primary screen (AID 487;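 active means visually confirmed hit in the image check and inhibition above 20%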;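 on inhibition: signal is fraction of cell area covered by stained E-selectin grains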;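 on nuclei count: 100% = median nuclei count of all wells on the same plate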). The conditions noted are these: HUVEC TNFalpha-induced E-selectin immunofluorescence imaging, at 2 µM; inhibition: stronger effect = higher value; nuclei count: measured here: cell number, toxicity.
Experiment [4] addresses Voltage-gated potassium channel subunit beta-2 (Rattus norvegicus) (UniProt P62483). In words: inhibitors of rat Kvbeta2 reductase activity – biochemical, NADPH fluorescence, primary screen (AID 622;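 active means fluorescence slope higher than the sample average by over 3 SD, cut at about -0.22 in these data, passing the limit was not always enough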;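 further: slope of raw intensity against log time taken from 70 to 1610 s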). The conditions noted are these: recombinant KvBeta, 4-cyanobenzaldehyde reduction, at 10 µM, stronger effect = higher value.
For experiment [5] the target is unchanged. In words: enhancers of rat Kvbeta2 NADPH turnover – biochemical, NADPH fluorescence, primary screen (AID 623;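 active means NADPH fluorescence slope more negative than the mean of all samples by about 3 SD, 99.7% confidence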;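 further: fluorescence intensity change per second fitted from 20 to 320 s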). The conditions noted are these: Recombinant KvBeta, NADPH fluorescence decrease slope, 10 min; at 10 µM; stronger effect = lower value.
The target in experiment [6] is Alpha-2C adrenergic receptor (Homo sapiens) (UniProt P18825). The experiment in a line: compounds altering alpha2C-coupled GIRK flux – cell-based, HEK293 alpha2C/GIRK1/2, thallium flux, primary screen (AID 624;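 active means fluorescence slope after compound addition differing from the mean of all screened samples at 99.7% confidence, in either direction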;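 further: slope of fluorescence ratio to pre-addition baseline per second over 15 to 24 s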). The following applies: thallium flux BTC fluorescence, at 10 µM, actives lie on both sides.
Experiment [7] in a line: inhibitors of larval lipid processing in zebrafish, primary screen, whole organism, PED6 fluorescence, gall bladder and intestine (AID 686;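 active means a full or partial loss of lipid-probe fluorescence in the fish gall bladder, intestine or both, judged by eye; inactive means no fluorescence loss, or compound toxic to the fish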;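 further: larvae 5 to 7 days old with five fish per well; signal comes from phospholipase A2 cleavage of quenched PED6 carried via bile; overnight exposure to compound and PED6 before scoring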). The following applies: Zebrafish larvae PED6 lipid processing, fluorescence scoring; screened at 20 µM (by protocol). Put shortly:
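Doses: 20 µM single dose. Test system: live zebrafish larvae aged 5-7 days, whole organism. Quantity: five larvae per well. Measured by: By-eye fluorescence microscopy. Reagent: ingested quenched lipid PED6 at 100 nM. Read-out: visual per-well fluorescence inhibition score. Times: overnight exposure of larvae to compound plus PED6.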

The nature of experiment [8]: blockers of RIG-like receptor reporter activation – cell-based, Sendai virus stimulus, luciferase, 10K MLSCN set, TLR/RLR signaling modifier project, primary screen (AID 602276;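 active means inhibition at or above 50% at 10 µM; inactive means inhibition below 50%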;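 further: firefly luciferase from ISG56 promoter only with Renilla not read in this screen; 0% = Sendai virus plus DMSO and 100% = medium plus DMSO without virus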). The following applies: HEK293 RL24 IRF3 luciferase reporter, at 10 µM, stronger effect = higher value. On the technique in general: Reporter assays use an easily measured gene product as a stand-in for the process of interest.

A short description of experiment [9]: TLR3 IRF3 reporter activation blockers – cell-based, poly I:C stimulus, luciferase, 10K MLSCN set, primary screen (AID 602277). The conditions noted are these: HEK293-TLR3 RL24 IRF3 luciferase reporter, at 10 µM, stronger effect = higher value.

Broadly, the inhibition is the relative decrease from the control value, in per cent.

Alpha-2C adrenergic receptor (Homo sapiens), sequence (P18825 whole entry, looked up): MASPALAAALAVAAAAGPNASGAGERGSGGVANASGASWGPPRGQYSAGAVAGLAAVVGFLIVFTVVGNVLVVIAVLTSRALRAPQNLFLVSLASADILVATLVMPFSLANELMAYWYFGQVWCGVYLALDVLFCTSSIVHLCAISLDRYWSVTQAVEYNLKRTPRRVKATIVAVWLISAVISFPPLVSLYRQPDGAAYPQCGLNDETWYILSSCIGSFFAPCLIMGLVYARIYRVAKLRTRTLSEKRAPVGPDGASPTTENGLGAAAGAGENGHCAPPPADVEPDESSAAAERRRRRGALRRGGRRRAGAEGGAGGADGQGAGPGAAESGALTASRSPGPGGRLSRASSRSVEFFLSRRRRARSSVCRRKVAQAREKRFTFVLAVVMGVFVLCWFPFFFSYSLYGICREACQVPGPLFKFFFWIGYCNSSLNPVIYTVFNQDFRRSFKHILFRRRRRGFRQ
Voltage-gated potassium channel subunit beta-2 (Rattus norvegicus), sequence (P62483 whole entry, looked up): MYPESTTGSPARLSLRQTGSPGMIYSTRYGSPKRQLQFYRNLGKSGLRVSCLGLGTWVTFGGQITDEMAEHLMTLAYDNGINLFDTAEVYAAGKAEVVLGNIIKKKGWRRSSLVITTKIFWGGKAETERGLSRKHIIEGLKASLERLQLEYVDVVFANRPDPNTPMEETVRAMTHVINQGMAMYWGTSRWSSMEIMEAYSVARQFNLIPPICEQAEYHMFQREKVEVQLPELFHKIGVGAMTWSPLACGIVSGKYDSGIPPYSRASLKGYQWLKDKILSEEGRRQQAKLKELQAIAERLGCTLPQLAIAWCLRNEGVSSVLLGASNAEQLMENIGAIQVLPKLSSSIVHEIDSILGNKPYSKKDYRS

Turning to `COc1ccccc1N(CC(=O)NC1CCCC1)C(=O)CCC(=O)Nc1cc(C)on1`, the cell count in experiment [1] turned out to be 566. Besides, the inhibition was -8.6% (inactive) in experiment [1], -29.3% (inactive) in [3], -11.8% (inactive) in experiment [8] and -11.2% (inactive) in experiment [9]. Besides, the inhibition of aggregation in experiment [2] was 10.8% (inactive). Moreover, the nuclei count in [2] was 96.8%; in experiment [3], 102%. In experiment [4], the fluorescence slope was -0.408 (inactive). Further, the NADPH fluorescence slope in [5] was -5.9e-05 (inactive). Moreover, in experiment [6], the slope is 0.00447 (inactive). Besides, the outcome in experiment [7] was inactive.

In the case of `Cn1nc(C(C)(C)C)cc1C(=O)NCc1ccc(N2CCCC2=O)cc1`, in experiment [1], the cell count is 651. In addition, the inhibition in [1] was -10.6% (inactive); in [3], -11.3% (inactive); in experiment [8], 9.24% (inactive); in [9], -37.1% (inactive). In [2], the inhibition of aggregation is -12.4% (inactive). Also, the values for the nuclei count in experiment [2] and in experiment [3] were 70.7% and 107%, respectively. Further, the fluorescence slope in experiment [4] is -0.456 (inactive). Also, in [5], the NADPH fluorescence slope is -9.7e-05 (inactive). Moreover, the slope in [6] is 0.00425 (inactive). For the same molecule, the outcome in [7] was “inactive; toxic”.

On to `CCN(CC)C(c1ccc(C)cc1)c1nnnn1C1CCCCC1` (stereo unspecified), for which, in experiment [1], the cell count amounted to 438. Besides, the inhibition was -6.7% (inactive) in [1], 60% (inactive) in experiment [3], 16.7% (inactive) in [8] and 25.8% (inactive) in experiment [9]. Besides, the inhibition of aggregation in experiment [2] was 37.1% (inactive). The nuclei count in experiment [2] was 85.4%; in experiment [3], 88.2%. Further, the fluorescence slope in experiment [4] is -0.399 (inactive). Also, in [5], the NADPH fluorescence slope was -6.9e-05 (inactive). In addition, the slope in experiment [6] was 0.00367 (inactive). Also, the molecule was called inactive in experiment [7].

Consider `O=C(O)c1ccc(NC(=O)c2cccs2)cc1`, for which the cell count in experiment [1] stood at 464. The inhibition in experiment [1] is 1.2% (inactive); in experiment [3], -75.3% (inactive); in [8] it was 9.12% (inactive); in experiment [9], 13.8% (inactive). Moreover, the inhibition of aggregation in [2] is 6.1% (inactive). The nuclei count in experiment [2] is 89.3%; in experiment [3], 117%. Further, the fluorescence slope in experiment [4] is -0.362 (inactive). Besides, the NADPH fluorescence slope in experiment [5] was -2.7e-05 (inactive). For the same molecule, the slope in [6] is 0.00441 (inactive). Further, the call in [7] was inactive.

As to `COc1ccccc1N1CCN(c2cc(N3CCCC3)nc(C)n2)CC1`, the cell count in experiment [1] came out at 310. Moreover, the inhibition in [1] is 7.3% (inactive); in [3], -60.1% (inactive); in experiment [8], 3.33% (inactive); in [9], 1.07% (inactive). Further, the inhibition of aggregation in experiment [2] is 0% (inactive). The nuclei count stood at 102% in [2] and 136% in experiment [3]. In addition, the fluorescence slope in [4] is -0.471 (inactive). In addition, the NADPH fluorescence slope in [5] was -7.2e-05 (inactive). Moreover, in [6], the slope is 0.0045 (inactive). For the same molecule, in [7], the molecule was classed as inactive.

With `Nn1c(SCC(=O)Nc2ccccc2)nnc1-c1cccnc1`, the cell count in experiment [1] was determined as 502. Also, the inhibition was -4.8% (inactive) in [1], 7% (inactive) in experiment [3], -6.03% (inactive) in experiment [8] and -3.73% (inactive) in [9]. Further, the inhibition of aggregation in experiment [2] is 11% (inactive). The nuclei count in experiment [2] worked out at 126%; in experiment [3] it was 118%. The fluorescence slope in experiment [4] was -0.363 (inactive). In addition, the NADPH fluorescence slope in experiment [5] was -3.7e-05 (inactive). In experiment [6], the slope was 0.00741 (inactive). In addition, in experiment [7], the molecule was classed as inactive.

On to `O=C(NCC(=O)N(c1cccnc1)C(C(=O)NC1CCCCC1)c1cccnc1)c1ccco1` (stereo unspecified), for which the cell count in [1] came out at 424. The inhibition is 6.8% (inactive) in experiment [1], -37.8% (inactive) in experiment [3], 9.81% (inactive) in experiment [8] and 6.29% (inactive) in experiment [9]. Moreover, the inhibition of aggregation in experiment [2] is 6.3% (inactive). In addition, the nuclei count was 109% in [2] and 110% in experiment [3]. In addition, the fluorescence slope in [4] is -0.39 (inactive). Besides, the NADPH fluorescence slope in experiment [5] is -5.1e-05 (inactive). In experiment [6], the slope is 0.00388 (inactive). In addition, the molecule was classed as inactive in experiment [7].

For `Cc1ccc(C)c(-n2nnnc2SCC(=O)NCCC2=CCCCC2)c1`, the cell count in experiment [1] was 409. Also, the inhibition in experiment [1] is -6.6% (inactive); in experiment [3], -16.3% (inactive); in experiment [8], 17.6% (inactive); in experiment [9] it was 14.8% (inactive). Also, in experiment [2], the inhibition of aggregation is 28.8% (inactive). The nuclei count was 99.5% in [2] and 106% in [3]. In addition, the fluorescence slope in experiment [4] is -0.468 (inactive). The NADPH fluorescence slope in [5] was -5.4e-05 (inactive). The slope in [6] is 0.00361 (inactive). Further, the outcome in [7] was inactive.

For `Cn1c(=O)c2c(nc(NCCCO)n2Cc2cccc(Br)c2)n(C)c1=O`, the cell count in experiment [1] amounted to 705. For the same molecule, the inhibition in [1] is -1.8% (inactive); in experiment [3], 25.3% (inactive); in experiment [8], 14.9% (inactive); in experiment [9] it was 14.1% (inactive). Also, in experiment [2], the inhibition of aggregation is 1.7% (inactive). The nuclei count in experiment [2] was found to be 108%; in experiment [3], 92.8%. Also, the fluorescence slope in [4] is -0.349 (inactive). The NADPH fluorescence slope in [5] was -4.6e-05 (inactive). Moreover, the slope in experiment [6] was 0.00493 (inactive). The call in experiment [7] was inactive.

On to `O=C(O)c1ccc(CSc2ncn[nH]2)cc1`, for which, in [1], the cell count worked out at 352. Further, the inhibition in experiment [1] is -2.9% (inactive); in [3], -14.9% (inactive); in experiment [8], 6.95% (inactive); in experiment [9], 1.16% (inactive). For the same molecule, the inhibition of aggregation in [2] was -12.6% (inactive). Further, the nuclei count in experiment [2] amounted to 108%; in [3], 114%. Also, the fluorescence slope in experiment [4] was -0.42 (inactive). For the same molecule, the NADPH fluorescence slope in experiment [5] was -2.8e-05 (inactive). The slope in experiment [6] is 0.00649 (inactive). The molecule was classed as inactive in [7].

On to `COC(=O)c1ccccc1NC(=O)C12CCC(C)(C(=O)O1)C2(C)C` (stereo unspecified), for which, in experiment [1], the cell count was 358. Besides, the inhibition in [1] was 1.7% (inactive); in experiment [3], 29.1% (inactive); in experiment [8], 20.2% (inactive); in [9], 22.6% (inactive). Further, the inhibition of aggregation in experiment [2] was -12.1% (inactive). Further, the nuclei count in [2] stood at 106%; in experiment [3], 92.7%. The fluorescence slope in experiment [4] is -0.433 (inactive). In addition, the NADPH fluorescence slope in experiment [5] is -4.4e-05 (inactive). For the same molecule, the slope in [6] is 0.00406 (inactive). Also, in experiment [7], the molecule was classed as inactive.

On to `CN(CCNC(=O)c1ccc(N2CCCC2=O)cc1)CCc1ccccc1`, for which the cell count in [1] is 624. Moreover, the inhibition in experiment [1] was -24% (inactive); in experiment [3] it was -79.5% (inactive); in experiment [8] it was 6.9% (inactive); in experiment [9], 10.4% (inactive). Further, in [2], the inhibition of aggregation is 17.8% (inactive). For the same molecule, the values for the nuclei count in experiment [2] and in experiment [3] were 84.6% and 111%, respectively. Further, in [4], the fluorescence slope was -0.393 (inactive). In addition, the NADPH fluorescence slope in experiment [5] was -2.4e-05 (inactive). In addition, the slope in experiment [6] is 0.00561 (inactive). For the same molecule, the result in [7] was inactive.

Regarding `COc1ccc(S(=O)(=O)N2CCN(S(=O)(=O)c3ccc4c(c3)OCCO4)CC2)cc1C`, in [1], the cell count was found to be 377. Moreover, the inhibition in [1] is 4% (inactive); in [3], 15.9% (inactive); in experiment [8], 16.8% (inactive); in experiment [9], 26.6% (inactive). Besides, the inhibition of aggregation in experiment [2] was -8.3% (inactive). Besides, the nuclei count in experiment [2] was 114%; in experiment [3], 85%. Further, in experiment [4], the fluorescence slope was -0.223 (inactive). Further, in [5], the NADPH fluorescence slope is -5.5e-05 (inactive). Besides, the slope in experiment [6] is 0.00641 (inactive). Moreover, in experiment [7], the result was inactive.
